The text below walks through data of ChEMBL document CHEMBL1147494, “Differentiation of in vitro transcriptional repression and activation profiles of selective glucocorticoid modulators” (Bioorg Med Chem Lett, 2004).

Experiment [1] deals with Cell line. The experiment in a line: Effective concentration for transcriptional activation of aromatase in Human cell native protein assay. The experiment is classed as functional, cell-based.
Experiment [2] relates to Cell line. As to the kind of experiment: Effective concentration of compound for transcriptional repression of PGE-2 in Human cell native protein assay.
Experiment [3] deals with Cell line. As to the kind of experiment: Effective concentration of compound for transcriptional repression of IL-6 in Human cell native protein assay.
In experiment [4] the test system is Cell line. As to the kind of experiment: Efficacy for transcriptional repression of osteocalcin in Human cell native protein assay expressed as percentage of the maximal response of Dexamethasone.
The test system of experiment [5] is Cell line. As to the kind of experiment: Effective concentration of compound for transcriptional activation of TAT in Human cell native protein assay. The experiment is classed as functional, cell-based.
In experiment [6] the test system is Cell line. As to the kind of experiment: Efficacy for transcriptional activation of collagenase in Human cell native protein assay expressed as percentage of the maximal response of Dexamethasone. The experiment is classed as functional.
In experiment [7] the test system is Cell line. The experiment in a line: Efficacy for transcriptional […] of PGE-2 in Human cell native protein assay expressed as percentage of the maximal response of Dexamethasone. The experiment is classed as functional.
Experiment [8] deals with Cell line. As to the kind of experiment: Efficacy for transcriptional repression of IL-6 in Human cell native protein assay expressed as percentage of the maximal response of Dexamethasone. The experiment is classed as functional.
The subject of experiment [9] is Cell line. As to the kind of experiment: Effective concentration of compound for transcriptional activation of osteocalcin in Human cell native protein assay. The experiment is classed as functional, cell-based.
Experiment [10] relates to Cell line. As to the kind of experiment: Efficacy for transcriptional activation of TAT in Human cell native protein assay expressed as percentage of the maximal response of Dexamethasone. The experiment is classed as functional.
Experiment [11] has as its target T1, Progesterone receptor (Homo sapiens) (UniProt P06401).
T1 sequence (whole entry): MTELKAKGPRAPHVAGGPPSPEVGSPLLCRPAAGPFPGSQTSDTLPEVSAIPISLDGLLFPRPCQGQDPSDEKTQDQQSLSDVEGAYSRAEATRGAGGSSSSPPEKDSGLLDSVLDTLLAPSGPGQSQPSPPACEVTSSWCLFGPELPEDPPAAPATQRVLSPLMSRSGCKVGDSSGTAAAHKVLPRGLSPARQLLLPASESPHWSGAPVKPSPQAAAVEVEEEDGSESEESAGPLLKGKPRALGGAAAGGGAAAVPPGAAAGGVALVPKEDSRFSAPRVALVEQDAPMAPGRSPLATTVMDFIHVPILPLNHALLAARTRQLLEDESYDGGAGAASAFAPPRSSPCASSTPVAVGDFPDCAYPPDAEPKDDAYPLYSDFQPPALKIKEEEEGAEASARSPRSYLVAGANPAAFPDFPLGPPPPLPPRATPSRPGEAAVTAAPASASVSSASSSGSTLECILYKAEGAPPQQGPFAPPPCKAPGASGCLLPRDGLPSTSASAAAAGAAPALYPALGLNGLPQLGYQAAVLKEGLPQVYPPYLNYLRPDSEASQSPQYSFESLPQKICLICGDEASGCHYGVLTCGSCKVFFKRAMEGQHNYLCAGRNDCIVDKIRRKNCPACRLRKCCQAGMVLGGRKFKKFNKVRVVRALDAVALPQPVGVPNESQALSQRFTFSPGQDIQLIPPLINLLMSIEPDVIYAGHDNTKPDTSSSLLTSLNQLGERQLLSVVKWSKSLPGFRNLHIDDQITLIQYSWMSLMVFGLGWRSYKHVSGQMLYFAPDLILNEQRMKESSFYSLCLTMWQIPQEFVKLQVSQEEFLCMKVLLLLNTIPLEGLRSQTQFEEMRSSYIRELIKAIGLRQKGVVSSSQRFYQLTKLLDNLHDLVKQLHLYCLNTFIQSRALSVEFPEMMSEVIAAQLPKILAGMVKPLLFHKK
The experiment in a line: In vitro binding affinity against progesterone receptor. Put shortly: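 Competition binding assay against progesterone receptor. Replicates vary by value: single experiments in triplicate; two experiments with triplicate determinations (with standard deviation); or at least three separate experiments in triplicate (mean ± SEM).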

Experiment [12] relates to Cell line. The experiment in a line: Effective concentration of compound for transcriptional repression of collagenase in Human cell native protein assay.
Experiment [13] concerns Cell line. As to the kind of experiment: Efficacy for transcriptional activation of aromatase in Human cell native protein assay expressed as percentage of the maximal response of Dexamethasone. The experiment is classed as functional.
The target of experiment [14] is T1, Progesterone receptor (Homo sapiens). The experiment in a line: Transcriptional activation in cells expressing progesterone receptor isoform B compared to progesterone. The experiment is classed as functional.
A further experiment has as its target T2, Progesterone receptor (Homo sapiens, UniProt P06401).
T2 sequence (P06401 whole entry): T1 sequence (whole entry)
As to the kind of experiment: Inhibition of transcriptional activation in cells expressing progesterone receptor isoform B. The experiment is classed as functional.

The target of experiment [15] is T3, Glucocorticoid receptor (Homo sapiens, UniProt P04150).
T3 sequence (P04150 whole entry): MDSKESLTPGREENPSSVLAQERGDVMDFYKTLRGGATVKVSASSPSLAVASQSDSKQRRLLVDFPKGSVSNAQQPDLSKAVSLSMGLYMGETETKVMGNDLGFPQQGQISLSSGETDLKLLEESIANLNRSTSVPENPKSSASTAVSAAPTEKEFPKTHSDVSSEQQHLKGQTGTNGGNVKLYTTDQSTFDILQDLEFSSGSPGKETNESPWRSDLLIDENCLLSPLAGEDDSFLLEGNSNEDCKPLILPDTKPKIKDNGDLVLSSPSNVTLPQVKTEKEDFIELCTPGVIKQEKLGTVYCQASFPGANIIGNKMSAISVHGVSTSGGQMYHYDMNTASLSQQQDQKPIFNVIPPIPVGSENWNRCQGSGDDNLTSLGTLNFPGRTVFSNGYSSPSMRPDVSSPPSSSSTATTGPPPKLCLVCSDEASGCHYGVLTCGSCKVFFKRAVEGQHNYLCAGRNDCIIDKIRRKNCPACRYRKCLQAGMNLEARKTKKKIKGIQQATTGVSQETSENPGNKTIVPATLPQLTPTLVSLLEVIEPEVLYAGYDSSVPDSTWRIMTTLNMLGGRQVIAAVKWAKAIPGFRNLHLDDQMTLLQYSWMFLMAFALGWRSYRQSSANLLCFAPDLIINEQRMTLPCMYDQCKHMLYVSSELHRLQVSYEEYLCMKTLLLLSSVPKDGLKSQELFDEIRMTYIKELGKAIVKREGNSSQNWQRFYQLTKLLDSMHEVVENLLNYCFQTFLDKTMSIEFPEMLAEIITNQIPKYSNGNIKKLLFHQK
As to the kind of experiment: Inhibition of transcriptional activation in CV-1 cells expressing glucocorticoid receptor. The experiment is classed as functional, cell-based.

Experiment [16] deals with T3, Glucocorticoid receptor. The experiment in a line: Inhibition of transcriptional repression in CV-1 cells expressing glucocorticoid receptor. The experiment is classed as functional, cell-based.

Molecules are shown by their SMILES. Some results are limits rather than exact numbers.

Take `C[C@]12C=CC(=O)C=C1CC[C@@H]1[C@@H]2[C@@H](O)C[C@@]2(C)[C@H]1CC[C@]2(O)C(=O)CO` [PREDNISOLONE]: the EC50 in the experiment with Cell line [1] turned out to be 45 nM; in the experiment on Cell line [2], 2 nM; with Cell line [3], 3.6 nM; with Cell line [5], 48 nM; in the experiment with Cell line [9], 32 nM; in the experiment on Cell line [12], 0.4 nM. Further, the Efficacy in the experiment with Cell line [4] was found to be 94%; with Cell line [6], 98%; in the experiment on Cell line [7] it was 100%; with Cell line [8], 98%; with Cell line [10], 95%; in the experiment with Cell line [13] it was 96%. In experiment [11], the Activity is greater than 5000 nM.

Consider `COc1c(O)ccc2c1-c1ccc3c(c1[C@H]([C@@H]1C=C(C)CCC1)O2)C(C)=CC(C)(C)N3`, for which, in experiment [14], the Efficacy came to 260%. In experiment [11], the Activity stood at 11.4 nM. At Progesterone receptor, the midpoint of inhibition, the IC50, lay at 7.1 nM.

Regarding `COc1cccc2c1-c1ccc3c(c1[C@H]([C@@H]1C=C(C)CCC1)O2)C(C)=CC(C)(C)N3`, the concentration giving a half-maximal response (EC50) in the experiment with Cell line [1] was 59 nM; in the experiment on Cell line [2], 5.4 nM; with Cell line [3], 45 nM; in the experiment with Cell line [5], 290 nM; with Cell line [9] it was 54 nM; with Cell line [12], 3.4 nM. Besides, the Efficacy with Cell line [4] was 71%; with Cell line [6] it was 97%; in the experiment with Cell line [7], 95%; with Cell line [8] it was 90%; in experiment [14] it was 70%; with Cell line [10] it was 67%. The molecule also registered an Efficacy with Cell line [13] of 43%. Further, the concentration for half-maximal inhibition (IC50) at Glucocorticoid receptor [15] is greater than 5000 nM; at Glucocorticoid receptor [16], 5.8 nM; against Progesterone receptor it was 14 nM. The Activity in experiment [11] was determined as 430 nM.

What is called EC50 is the concentration needed to bring the measured effect to its halfway point. In general, IC50 refers to the midpoint of a concentration-inhibition curve.
